Experimental data taken from ChEMBL document CHEMBL5260797, “N-(1-Benzyl-3,5-dimethyl-1H-pyrazol-4-yl)benzamides: Antiproliferative Activity and Effects on mTORC1 and Autophagy” (ACS Med Chem Lett, 2017).
Values after ≈ are worked out from the molar mass of the structure shown. Blank lines part the entries; values can stand above or below the compound they belong to. Active and inactive are the calls of the source. No cut-off for these calls is given here.

Experiments:
[1] = system: MIA PaCa-2; test: Antiproliferative activity against human MIA PaCa-2 cells assessed as cell viability measured after 72 hrs by MTT assay; format: functional, cell-based; conditions: MIA PaCa-2, 72 h
How it was run: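 MIA PaCa-2 pancreatic cancer cells; EC50 values determined in triplicate.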

[2] = target: T1, mTORC1 (Homo sapiens) (UniProt P42345+Q8N122+Q9BVC4); test: Inhibition of mTORC1 in human ARPE19 cells at 10 to 50 uM measured after 4 hrs by Western blot analysis related to control; format: cell-based; conditions: ARPE-19, dose 10-50 µM
How it was run: (§1)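 ARPE-19 cells treated 4 h without starvation with increasing concentrations or DMSO. Basal mTORC1 activity measured by Western blot as phosphorylated P70/total P70, with DMSO set to 100%.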

[3] = system: ARPE-19; test: Induction of autophagy in human ARPE-19 cells assessed as decrease in LC3-2/actin ratio at 10 uM pretreated for 30 mins with cells followed by incubation for 4 hrs under starvation condition in presence of bafilomycin by Western blot analysis; format: functional, cell-based; conditions: time 4.5 hrs
How it was run: (§2)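 ARPE-19 cells pretreated 30 min at 10 μM (or DMSO). Then 4 h with compound in EBSS starvation medium, or in EBSS with 100 nM bafilomycin. LC3-II/actin quantified by Western blot as fold of DMSO control, n = 3.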

[4] = Thermodynamic aqueous solubility of the compound at pH 7.4 measured after 48 hrs by UV-spectrometry method; format: physicochemical; conditions: read-out: Therm_solubility
[5] = system: ARPE-19; test: Induction of autophagy in human ARPE-19 cells assessed as LC3 enlarged structures at 25 uM pretreated for 30 mins with cells followed by incubation for 4 hrs under starvation condition by immunofluorescence analysis; format: functional, cell-based; conditions: time 4.5 hrs
How it was run: (§3)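 ARPE-19 cells starved 4 h in EBSS with 25 μM compound or DMSO. LC3-labeled structures imaged by immunofluorescence, with CD63 as late endosomal/lysosomal marker.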

[6] = Metabolic stability in human plasma assessed as parent compound remaining measured after 24 hrs by LC-MS/MS analysis; format: ADME, cell-free; conditions: read-out: Stability
[7] = system: ARPE-19; test: Induction of autophagy in human ARPE-19 cells assessed as LC3 level at 25 uM measured after 4 hrs under starvation/refeed condition by immunofluorescence analysis; format: functional, cell-based
How it was run: (§4)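 ARPE-19 cells starved 4 h in EBSS, then refed 1 h in complete medium containing 25 μM compound or DMSO. LC3 punctae imaged by immunofluorescence, with CD63 co-stain.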

[8] = system: ARPE-19; test: Induction of autophagy in human ARPE-19 cells assessed as LC3 accumulation at 25 to 50 uM measured after 4 hrs under refeed condition by immunofluorescence analysis; format: functional, cell-based; conditions: dose 25-50 µM
[9] = target: T1, mTORC1 (Homo sapiens); test: Inhibition of mTORC1 in human ARPE19 cells measured after 4 hrs by Western blot analysis; format: cell-based; conditions: ARPE-19, dose 10-50 µM; how it was run: as §1
[10] = Cytotoxicity against human ARPE-19 cells assessed as cell viability measured after 72 hrs by MTT assay; format: toxicity, cell-based
[11] = Metabolic stability in mouse liver microsomes assessed as half life at 1 uM by LC-MS/MS analysis; format: ADME, Microsome
[12] = system: ARPE-19; test: Induction of autophagy in human ARPE-19 cells assessed as increase in LC3-2 conversion at 10 uM measured after 4 hrs by Western blot analysis; format: functional, cell-based
How it was run: (§5)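 ARPE-19 cells treated 4 h in complete medium without starvation with increasing concentrations (10, 25, 50 μM) or DMSO. LC3 detected by Western blot; LC3-II/actin ratio expressed as fold increase over DMSO control, n = 3.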

[13] = system: ARPE-19; test: Induction of autophagy in human ARPE-19 cells assessed as fold increase in LC3 turnover at 25 uM measured after 4 hrs by Western blot analysis; format: functional
How it was run: (§6)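 ARPE-19 human retinal pigment epithelial cells exposed 4 h to compound or DMSO in complete medium without starvation. LC3 conversion read by Western blot as LC3-II/actin ratio and expressed as fold increase over DMSO control, n = 3.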

[14] = Metabolic stability in mouse plasma assessed as parent compound remaining measured after 24 hrs by LC-MS/MS analysis; format: ADME, cell-free; conditions: read-out: Stability
[15] = Metabolic stability in mouse plasma assessed as parent compound remaining measured after 6 hrs by LC-MS/MS analysis; format: ADME, cell-free; conditions: read-out: Stability
[16] = system: ARPE-19; test: Induction of autophagy in human ARPE-19 cells assessed as increase in LC3-labeled punctae at 25 uM measured after 4 hrs by immunofluorescence analysis relative to control; format: functional, cell-based
How it was run: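 ARPE-19 cells treated 4 h at 25 μM in complete medium without starvation, or with DMSO. LC3 punctae detected by immunofluorescence, with CD63 as late endosomal/lysosomal marker.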

[17] = system: ARPE-19; test: Induction of autophagy in human ARPE-19 cells assessed as decrease in LC3-2/actin ratio at 10 uM pretreated for 30 mins with cells followed by incubation for 4 hrs under starvation condition by Western blot analysis; format: functional, cell-based; conditions: time 4.5 hrs; how it was run: as §2
[18] = system: ARPE-19; test: Induction of autophagy in human ARPE-19 cells assessed as appearance of abnormal punctae at 25 uM measured after 1 hr under starvation/refeed condition by immunofluorescence analysis; format: functional, cell-based; how it was run: as §4
[19] = system: ARPE-19; test: Reduction in autophagic flux in human ARPE-19 cells at 25 uM incubated for 4 hrs in complete medium in presence of bafilomycin; format: functional, cell-based
How it was run: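 ARPE-19 cells in full medium with 100 nM bafilomycin plus compound or DMSO. Autophagic flux read as LC3-II by Western blot.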

[20] = target: T1, mTORC1 (Homo sapiens); test: Inhibition of mTORC1 reactivation in human ARPE-19 cells at 25 to 50 uM preincubated for 4 hrs under starvation/refeed condition measured after 1 hr in complete medium by Western blot analysis; format: cell-based; conditions: dose 25-50 µM, time 5.0 hrs
[21] = Metabolic stability in human plasma assessed as parent compound remaining measured after 6 hrs by LC-MS/MS analysis; format: ADME, cell-free; conditions: read-out: Stability
[22] = system: ARPE-19; test: Induction of autophagy in human ARPE-19 cells assessed as appearance of LC3 non-uniformed shapes at 25 uM pretreated for 30 mins with cells followed by incubation for 4 hrs under starvation condition by immunofluorescence analysis; format: functional, cell-based; conditions: time 4.5 hrs; how it was run: as §3
[23] = target: T1, mTORC1 (Homo sapiens); test: Inhibition of mTORC1 reactivation in human ARPE-19 cells assessed as reduction of 4E-BP1 phosphorylation at 10 uM preincubated for 4 hrs under starvation/refeed condition measured after 1 hr in complete medium by Western blot analysis; format: cell-based; conditions: time 5.0 hrs
How it was run: (§7)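 ARPE-19 cells starved 4 h in EBSS, then refed 1 h in complete medium with 10 μM compound or DMSO. mTORC1 reactivation read by Western blot as phosphorylation of P70 and 4EBP1.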

[24] = target: T1, mTORC1 (Homo sapiens); test: Inhibition of mTORC1 in human ARPE19 cells assessed as decrease in P70/total P70 phosphorylation level at 10 uM measured after 4 hrs by Western blot analysis; format: cell-based; conditions: ARPE-19; how it was run: as §1
[25] = target: T1, mTORC1 (Homo sapiens); test: Inhibition of mTORC1 reactivation in human ARPE-19 cells assessed as reduction of P70 phosphorylation at 10 uM preincubated for 4 hrs under starvation/refeed condition measured after 1 hr in complete medium by Western blot analysis; format: cell-based; conditions: time 5.0 hrs; how it was run: as §7
[26] = system: ARPE-19; test: Inhibition of autophagy in human ARPE-19 cells assessed as fold decrease in LC3 turnover at 10 uM pretreated for 30 mins with cells followed by incubation for 4 hrs under starvation condition by Western blot analysis; conditions: time 4.5 hrs
[27] = system: ARPE-19; test: Induction of autophagy in human ARPE-19 cells assessed as increase in LC3-2 conversion at 25 to 50 uM measured after 4 hrs by Western blot analysis; format: functional, cell-based; conditions: dose 25-50 µM; how it was run: as §5
[28] = system: ARPE-19; test: Induction of autophagy in human ARPE-19 cells assessed fold increase in LC3 turnover at 10 uM pretreated measured after 1 hr under refeed condition by Westernblot analysis; format: functional
How it was run: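 ARPE-19 cells pretreated 30 min with 10 μM compound or DMSO, starved 4 h in EBSS, then refed 1 h in complete medium with compound or DMSO. LC3-II/actin quantified by Western blot and expressed as fold increase over DMSO control, n = 3.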

[29] = system: ARPE-19; test: Induction of autophagy in human ARPE-19 cells assessed as increase in LC3-2 conversion measured after 4 hrs by Western blot analysis; format: functional, cell-based; conditions: dose 25-50 µM; how it was run: as §5
[30] = system: ARPE-19; test: Induction of autophagy in human ARPE-19 cells assessed as fold increase in LC3 turnover at 50 uM measured after 4 hrs by Western blot analysis; format: functional; how it was run: as §6

T1 sequence (Q8N122 whole entry, looked up, other chains not shown): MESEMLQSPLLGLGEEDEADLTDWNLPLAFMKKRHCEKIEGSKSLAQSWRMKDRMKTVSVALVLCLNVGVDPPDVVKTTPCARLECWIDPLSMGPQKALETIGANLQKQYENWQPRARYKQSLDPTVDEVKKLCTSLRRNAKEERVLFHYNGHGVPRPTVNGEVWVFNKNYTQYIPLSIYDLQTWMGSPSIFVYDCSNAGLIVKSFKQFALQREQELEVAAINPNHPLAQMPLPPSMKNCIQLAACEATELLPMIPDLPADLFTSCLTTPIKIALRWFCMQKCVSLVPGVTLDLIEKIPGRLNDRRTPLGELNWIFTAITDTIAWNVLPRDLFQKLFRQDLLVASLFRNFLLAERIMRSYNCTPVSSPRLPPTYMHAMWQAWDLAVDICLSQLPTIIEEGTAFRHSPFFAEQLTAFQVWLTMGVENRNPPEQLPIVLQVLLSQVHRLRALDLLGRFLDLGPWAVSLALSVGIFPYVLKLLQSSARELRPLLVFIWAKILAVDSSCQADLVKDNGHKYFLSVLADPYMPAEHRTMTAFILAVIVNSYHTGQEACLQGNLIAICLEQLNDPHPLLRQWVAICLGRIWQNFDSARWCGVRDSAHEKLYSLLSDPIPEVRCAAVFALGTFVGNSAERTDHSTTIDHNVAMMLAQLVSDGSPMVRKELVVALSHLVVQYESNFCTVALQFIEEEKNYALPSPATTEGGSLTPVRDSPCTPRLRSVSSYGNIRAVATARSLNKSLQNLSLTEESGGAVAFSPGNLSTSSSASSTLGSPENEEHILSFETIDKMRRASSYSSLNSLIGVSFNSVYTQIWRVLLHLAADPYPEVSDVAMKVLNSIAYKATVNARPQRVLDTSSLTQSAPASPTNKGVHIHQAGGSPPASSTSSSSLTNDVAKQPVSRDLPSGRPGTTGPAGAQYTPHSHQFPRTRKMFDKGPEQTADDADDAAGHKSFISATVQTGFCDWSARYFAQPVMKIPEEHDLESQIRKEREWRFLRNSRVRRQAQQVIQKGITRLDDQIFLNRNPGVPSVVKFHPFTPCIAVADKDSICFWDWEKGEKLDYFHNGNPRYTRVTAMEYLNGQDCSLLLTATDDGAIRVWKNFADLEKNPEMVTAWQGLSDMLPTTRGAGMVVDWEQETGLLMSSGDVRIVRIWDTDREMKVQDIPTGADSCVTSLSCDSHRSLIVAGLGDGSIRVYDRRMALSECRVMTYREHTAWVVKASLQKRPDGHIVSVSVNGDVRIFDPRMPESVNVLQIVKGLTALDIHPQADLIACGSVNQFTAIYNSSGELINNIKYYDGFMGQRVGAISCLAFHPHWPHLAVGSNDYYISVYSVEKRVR
T1 sequence (Q9BVC4 whole entry, looked up, other chains not shown): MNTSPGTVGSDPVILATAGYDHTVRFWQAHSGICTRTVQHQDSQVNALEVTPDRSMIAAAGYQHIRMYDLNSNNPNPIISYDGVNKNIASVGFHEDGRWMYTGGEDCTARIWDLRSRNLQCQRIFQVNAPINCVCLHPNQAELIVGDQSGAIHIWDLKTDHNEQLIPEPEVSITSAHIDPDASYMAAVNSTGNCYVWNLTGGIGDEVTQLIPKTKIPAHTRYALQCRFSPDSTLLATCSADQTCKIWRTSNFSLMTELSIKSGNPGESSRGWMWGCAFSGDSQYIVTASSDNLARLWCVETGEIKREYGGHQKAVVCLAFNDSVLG

Compound: C#Cc1cccc(Nc2ncnc3cc(OCCOC)c(OCCOC)cc23)c1 [ERLOTINIB]
EC50 [1]: 27 µM

Compound: CNC(=O)c1cccc(Cn2nc(C)c(NC(=O)c3ccc(COc4ccccc4C(F)(F)F)cc3)c2C)c1
EC50 [1]: 10 µM

Compound: CNC(=O)c1cccc(Cn2nc(C)c(NC(=O)c3ccc(COc4ccc(C(F)(F)F)cc4)cc3)c2C)c1
inhibition [2]: 46%
Activity [3]: inactive
solubility thermodynamic at 48 h [4]: 67.3 µM (≈ 36.1 µg/mL)
Activity [5]: Active
remaining at 24 h [6]: 100%
Activity [7]: Active
Activity [8]: Active
inhibition [9]: Dose-Dependent Effect
EC50 at 72 h [10]: 47.9 µM
half-life at 1 µM [11]: 1 h
Activity [12]: Active
fold change (FC) [13]: 2.7
remaining at 24 h [14]: 77%
remaining at 6 h [15]: 91%
Activity [16]: Active
Activity [17]: Active
Activity [18]: Active
Activity [19]: inactive
inhibition [20]: Active
remaining at 6 h [21]: 99%
Activity [22]: Active
Activity [23]: inactive
inhibition [24]: Active
Activity [25]: inactive
fold change (FC) [26]: 1.2
EC50 [1]: 0.8 µM

Compound: Cc1nn(Cc2ccc(C(N)=O)cc2)c(C)c1NC(=O)c1ccc(COc2ccccc2)cc1
EC50 [1]: > 100 µM

Compound: Cc1nn(Cc2ccccc2C(N)=O)c(C)c1NC(=O)c1ccc(COc2ccccc2)cc1
EC50 [1]: 42 µM

Compound: CNC(=O)c1cccc(Cn2nc(C)c(NC(=O)c3ccc(COc4ccc(C(F)(F)F)cc4C)cc3)c2C)c1
inhibition [2]: 78%
Activity [3]: inactive
Activity [27]: Active
fold change (FC) [28]: 1.7
solubility thermodynamic at 48 h [4]: 166 µM (≈ 91.4 µg/mL)
Activity [29]: Dose-Dependent Effect
Activity [5]: Active
remaining at 24 h [6]: 100%
Activity [7]: Active
Activity [8]: Active
inhibition [9]: Dose-Dependent Effect
EC50 at 72 h [10]: 7.1 µM
fold change (FC) [30]: 3.3
Activity [12]: Active
remaining at 24 h [14]: 93%
remaining at 6 h [15]: 88%
Activity [16]: Active
Activity [17]: Active
Activity [18]: Active
Activity [19]: inactive
Activity [20]: Active
remaining at 6 h [21]: 98%
Activity [22]: Active
Activity [23]: Active
inhibition [24]: Active
Activity [25]: Active
fold change (FC) [26]: 1.7
EC50 [1]: 0.62 µM

Compound: CNC(=O)c1cccc(Cn2nc(C)c(NC(=O)c3ccc(COC4CCCCC4)cc3)c2C)c1
EC50 [1]: 14 µM

Compound: Cn1cnc(N)c2ncnc1-2 [3-METHYLADENINE]
EC50 [1]: > 100 µM

The remaining compounds from weak to strong by EC50 [1], led by results:

EC50 [1]: 8.9 µM
Compound: Cc1nn(Cc2cccc(C(=O)NC(C)C)c2)c(C)c1NC(=O)c1ccc(COc2ccccc2)cc1

EC50 [1]: 8.5 µM
Compound: CNC(=O)c1cccc(Cn2nc(C)c(NC(=O)c3ccc(COc4ccccc4OC)cc3)c2C)c1

EC50 [1]: 6.2 µM
Compound: CNC(=O)c1cccc(Cn2nc(C)c(NC(=O)c3ccc(COc4ccccc4)cc3)c2C)c1

EC50 [1]: 5.9 µM
Compound: CNC(=O)c1cccc(Cn2nc(C)c(NC(=O)c3ccc(COc4cccc(Cl)c4)cc3)c2C)c1

EC50 [1]: 2.6 µM
Compound: CNC(=O)c1cccc(Cn2nc(C)c(NC(=O)c3ccc(COc4ccc(C)cc4)cc3)c2C)c1

EC50 [1]: 2.1 µM
Compound: CNC(=O)c1cccc(Cn2nc(C)c(NC(=O)c3ccc(COc4ccccc4C)cc3)c2C)c1
